From PubChem
Hits are enriched below; roughly 0.51% of the tested compounds scored in any of these assays.
aDG glyco up: increases alpha dystroglycan glycosylation | Pro5-aDG cells, alpha-DG glycosylation AlphaScreen (IIH6); 0% Pro5, 100% B10-LARGE cell signal | activation, % at 10 µM | actives 0.22% (n = 360,000);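 active means activation of at least 8% versus controls, or a plate z-score of at least 8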;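 further: Pro5 are CHO cells carrying HIG-tagged alpha-DG that lacks glycosylation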
T cell HTS: T cell immune modulation candidate. response (vesicle binding), % at 7 µM. actives 0.068% (n = 330,000). 2C CD8+ T cell-vesicle binding, flow cytometry; active compounds read low. AID 2052;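 active means response, share of CD8 T cells binding vesicles, and their 90th percentile fluorescence all below set limits, cut at about 80% in these data, passing the limit was not always enough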;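 further: values below 100% mean blocked vesicle binding to the CD8+ T cells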
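System: murine 2C transgenic CD8+ T lymphocytes; also added: QL9-loaded Drosophila micro-vesicles; times: binding 1.5 h at 37 °C; measured by: flow cytometry, PE anti-B7-1 (FL2) versus Alexa647 anti-CD8 (FL8), PFA-fixed; control set: Peptide-free naked vesicles (low) and QL9 vesicles with 0.7% DMSO vehicle (high)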
Rce1 inhib: inhibitors of yeast Ras-converting enzyme; Q03530; yeast membranes, quenched prenylated peptide cleavage fluorescence; calls only; actives 0.27% (n = 290,000); AID 2563;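 active means fall in fluorescence gain of 50% or more versus controls, with final raw signal at or below 3038400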
Target sequence (Q03530 whole entry, looked up): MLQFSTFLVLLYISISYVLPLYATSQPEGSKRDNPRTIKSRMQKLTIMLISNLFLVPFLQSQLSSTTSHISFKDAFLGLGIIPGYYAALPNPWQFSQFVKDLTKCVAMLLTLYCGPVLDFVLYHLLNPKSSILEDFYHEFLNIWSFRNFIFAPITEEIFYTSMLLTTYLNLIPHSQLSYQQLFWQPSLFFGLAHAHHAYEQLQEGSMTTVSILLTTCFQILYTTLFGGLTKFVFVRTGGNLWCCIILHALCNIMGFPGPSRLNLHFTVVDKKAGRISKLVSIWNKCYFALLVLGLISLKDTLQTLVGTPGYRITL
PolyA inh: inhibitors of polyadenylation in S. cerevisiae. S. cerevisiae SKY197-pL101 polyadenylation reporter, beta-gal luminescence; efflux-impaired pdr1/pdr3 knockout yeast; score 100 = 6 SD above DMSO. actives 0.02% (n = 300,000). activity score, % at 12 µM;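 active means lowest replicate activity score at least 50, where 100 means six control SD above control mean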;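 further: yeast exposed to compound for 9 h at 30 °C; higher score means more reporter readthrough which indicates perturbed polyadenylation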
aDG conf: alpha-DG glycosylation activation, confirmation | shares compounds with aDG glyco up | Pro5-aDG cells, IIH6 AlphaLISA; scaled to LARGE-overexpressing B10 cells as 100% | activation, % at 10 µM (by protocol) | actives 17% (n = 600);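 active means activation of at least 7% in one or more replicates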;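 further: cells exposed to compound for two days before detection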
Each line names hits and unclear results; the compound was inactive in the other large screens (follow-up assays come after a bar, where shown).

NC(c1ccccc1)c1csc(Nc2ccc(S(N)(=O)=O)cc2)n1 (centres undefined)	none (no result: T cell HTS, Rce1 inhib, PolyA inh)
N=c1c2c(ncn1CCCO)Oc1c(ccc3ccccc13)C2c1ccccc1 (centres undefined)	aDG glyco up 3.1 | aDG conf 4.7
COc1ccc(NS(=O)(=O)c2cccc(C(=O)NC3CCC(O)CC3)c2)cc1 (centres undefined)	none
Cc1ccc2c(c1)NC(=O)C(CC(=O)NCCCN1CCN(c3cc(Cl)ccc3C)CC1)O2 (centres undefined)	aDG glyco up 14 | aDG conf inactive
CCC1CCCN1Cn1cnc2c([nH]c3ccc(OC)cc32)c1=O (centres undefined)	aDG glyco up 3.8 | aDG conf inactive
Cc1ccc2oc(=O)c3cc(C(=O)NCCCN4CCN(C)CC4)sc3c2c1	none
COC(=O)c1ccc(CNC(=O)Cn2cnc3c(NCc4ccccc4)ncnc32)cc1	aDG glyco up 8.3 (no result: T cell HTS, Rce1 inhib, PolyA inh) | aDG conf inactive
COCCN1C(=O)C(=O)/C(=C(/O)c2cccc(OC)c2)C1c1ccncc1 (centres undefined)	none
O=C(NCC[C@@H]1CC[C@@H](NS(=O)(=O)c2ccccc2)[C@@H](CO)O1)c1cc(Cl)cc(Cl)c1	aDG glyco up 7.7 (no result: T cell HTS, Rce1 inhib, PolyA inh) | aDG conf inactive
Fc1cc(Cl)ccc1NC(=S)NCCN1CCOCC1	aDG glyco up 5.3 | aDG conf inactive
COc1ccc(Cl)cc1C(=O)NNC(=O)c1cccc([N+](=O)[O-])c1	aDG glyco up 3.3 | aDG conf inactive
CC(C)OCCCN(C)C1CCN(S(=O)(=O)c2ccc(-c3cc(C(F)(F)F)no3)s2)CC1	aDG glyco up 3.8 | aDG conf inactive
COCCCNc1nc2c(c(=O)[nH]c(=O)n2C)n1CC(O)COc1ccccc1 (centres undefined)	aDG glyco up 11 | aDG conf inactive
O=C(Nc1cc(S(=O)(=O)N2CCCCC2)ccc1O)c1ccccc1NS(=O)(=O)c1ccc(F)cc1	none
C/C(=N\NC(=O)c1cc([N+](=O)[O-])cc([N+](=O)[O-])c1)c1ccco1	none (no result: Rce1 inhib)
Cc1cc(NC(=O)Cc2ccccc2)c2ccccc2n1	aDG glyco up 7.5 | aDG conf inactive
c1csc(-c2nc3c4ccccc4c4ccccc4c3[nH]2)c1	aDG glyco up 5.5 | aDG conf inactive
C[C@@H](C(=O)NNC(=O)c1ccc(Cl)cc1)N1C(=O)C2CC=CCC2C1=O (some centres undefined)	none (no result: Rce1 inhib, PolyA inh)
Cc1onc(-c2c(Cl)cccc2Cl)c1CO/N=C(\C#N)c1c(Cl)cccc1Cl	none (no result: Rce1 inhib)
CCCC[n+]1ccn(C2=C([O-])c3ccccc3C(=O)/C2=N\S(=O)(=O)c2ccc(Br)cc2)c1	aDG glyco up 11 | aDG conf 13
O=[N+]([O-])c1ccc(/C=C/C2=NN(c3ccccc3)C(c3ccco3)C2)o1 (centres undefined)	none (no result: T cell HTS)
CCn1cc(C(=O)NCC(OC)OC)c(=O)c2cc(S(=O)(=O)N3CCOCC3)ccc21	aDG glyco up 7.6 | aDG conf inactive
Cc1cccc(N2CCN(C(=O)CCN3C(=S)NC(C)(C)CC3C)CC2)c1C (centres undefined)	none
Cc1cccc(C(=O)OCC(=O)Nc2c(C)n(C)n(-c3ccccc3)c2=O)c1O	none (no result: Rce1 inhib, PolyA inh)
CCn1cc(C(=O)NCCCN(C)C)c(=O)c2cc(F)c(N3CCN(C)CC3)cc21	none
CN1CC2(Cc3c1ccc1ccccc31)C(=O)OC(C)(C)OC2=O	aDG glyco up 6.4 | aDG conf inactive
CCC1CCCN1Cn1cnc2c([nH]c3ccccc32)c1=O (centres undefined)	none
Clc1ccc2[nH]c3c(N4CCC5(CC4)OCCO5)ncnc3c2c1	none (no result: aDG glyco up)
Nc1nc2c(ncn2COCCO)c(=O)[nH]1	none
Cc1cccc(NC(=O)c2ccc([N+](=O)[O-])s2)c1C	aDG glyco up 10 | aDG conf inactive
Cc1ccc(F)c(S(=O)(=O)NC(=O)C2(C)CCN2C(=O)c2sccc2C)c1 (centres undefined)	none (no result: T cell HTS, Rce1 inhib, PolyA inh)
O=C(O)c1cccc(O)c1O	none
COc1ccc(CCNc2nc(C)nc3c2oc2ccccc23)cc1OC	none
CCc1ccc(S(=O)(=O)NCc2ccc(C(=O)NCCN(Cc3ccccc3)C(C)C)cc2)cc1	aDG glyco up 4.5 (no result: T cell HTS, Rce1 inhib, PolyA inh) | aDG conf inactive
COc1ccc(NC(=O)C2Cc3ccccc3O/C2=N\O)cc1 (centres undefined)	aDG glyco up 5.9 | aDG conf inactive
CCNC(=O)N(CC)C[C@H]1N[C@@](C)(C(=O)OC)[C@H]2C(=O)N(Cc3ccccc3)C(=O)[C@@H]12	aDG glyco up 7.1 (no result: Rce1 inhib, PolyA inh) | aDG conf inactive
CCN(CC)P(=O)(Nc1ccc(C)cc1Br)c1ccc(N(C)C)cc1NC(=O)c1ccco1 (centres undefined)	none
CCn1cc(/C=C(\NC(=O)c2ccccc2Cl)C(=O)N2CCN(C)CC2)c2ccccc21	none (no result: T cell HTS)
Cc1c(C(=O)NCc2cccc(Cl)c2)sc(=O)n1Cc1cccc(F)c1	aDG glyco up 6.8 (no result: T cell HTS, Rce1 inhib, PolyA inh) | aDG conf inactive
O=C1C(=O)N(CCS(=O)(=O)c2ccccc2)c2ccc(F)cc21	aDG glyco up 7.6 | aDG conf 5.4
COc1ccc(OC)c(Cc2nnc(CCC(=O)N3CCCCC3)o2)c1	none
CC(C)NC(=O)C1(C)CSCC(=O)N1C1CCN(Cc2ccccc2)CC1 (centres undefined)	none (no result: T cell HTS, Rce1 inhib, PolyA inh)
Cc1cc(C(=O)Nc2ccc(Cl)cc2)n(-c2ccccc2)n1	aDG glyco up 2.7 | aDG conf inactive
O=C(COc1ccccc1Br)NCCC1=CCCCC1	aDG glyco up 3.6 (no result: Rce1 inhib, PolyA inh) | aDG conf inactive
c1ccc2c(-c3cc(C4CCNCC4)[nH]n3)cccc2c1	aDG glyco up 14 | aDG conf 6.4
CCOC(=O)C1(C)CCN1C(=O)c1ccc(N(C)C)cc1 (centres undefined)	none (no result: T cell HTS, Rce1 inhib, PolyA inh)
COc1ccc(NC(=O)C2Cc3cccc(OC)c3O/C2=N\O)cc1 (centres undefined)	none
CCN1CCN(C(=O)c2cc(-c3ccco3)nc3ccccc23)CC1	none (no result: Rce1 inhib, PolyA inh)
Cc1cc(N2CCN(c3cccc(C(F)(F)F)c3)CC2)n2ncnc2n1	none
Nc1nnnn1/N=C/c1cccc(Oc2ccccc2)c1	none
Cc1cccc(OCC(=O)Nc2cc(S(=O)(=O)N3CCOCC3)ccc2N2CCCC2)c1C	aDG glyco up 7.4 | aDG conf inactive
COc1ccc(CCNc2ncnc3c2oc2ccccc23)cc1OC	aDG glyco up 7.4 | aDG conf inactive
CCc1ccc(NC(=S)NC2CC3CCCC(C2)N3Cc2cccs2)cc1 (centres undefined)	aDG glyco up 4.0 | aDG conf inactive
O=C(O)CCc1ccc(-c2ccc(Cl)cc2)n1Cc1ccco1	none
CN(C)S(=O)(=O)c1cccc(NC(=O)COC(=O)c2cccn2C)c1	none
O=C(Cn1ncc2c(=O)oc3ccccc3c21)NCC1COc2ccccc2O1 (centres undefined)	aDG glyco up 8.2 | aDG conf inactive
Cc1ccc(C)c(N2CCN(C(=O)CCCN3C(=S)NC(C)(C)CC3C)CC2)c1 (centres undefined)	aDG glyco up 7.9 | aDG conf inactive
